Reference: ChEMBL document CHEMBL4627365, “Dithiocarbamate prodrugs activated by prostate specific antigen to target prostate cancer” (Bioorg Med Chem Lett, 2020)
Blank lines part the entries; values can stand above or below the compound they belong to. Residues, ends and D or L forms follow the SMILES beside them. *: point of attachment. X1 = CCN(CC)C(=S)SCc1ccc(N*)cc1

Assays:
[1] = molecular target: T1, Prostate-specific antigen (Homo sapiens, UniProt P07288); assay: Prodrug activation in human LNCAP cell lysates assessed as PSA-mediated peptide cleavage measured up to 4 hrs by HPLC analysis; assay type: subcellular, Lysate
T1 sequence (P07288 whole entry): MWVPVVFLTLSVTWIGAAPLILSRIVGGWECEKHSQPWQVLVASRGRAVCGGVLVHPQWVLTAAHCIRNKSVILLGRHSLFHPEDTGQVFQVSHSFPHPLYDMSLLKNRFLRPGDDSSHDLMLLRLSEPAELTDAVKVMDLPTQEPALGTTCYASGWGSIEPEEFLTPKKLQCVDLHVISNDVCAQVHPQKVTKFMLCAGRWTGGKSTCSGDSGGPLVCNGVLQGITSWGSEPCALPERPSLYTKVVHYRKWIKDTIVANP
Summary of the method: (§1)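 Prodrug incubated with LNCaP or PC3 cell lysate. Cleavage followed over time by HPLC, with caffeine as reference, for up to 48 h.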

[2] = Prodrug activation in human PC3 cell lysate assessed as peptide cleavage measured up to 4 hrs by HPLC analysis; assay type: subcellular; conditions: pc-3, 4 h; summary of the method: as §1
[3] = molecular target: T1, Prostate-specific antigen; assay: Prodrug activation assessed as PSA-mediated (unknown origin) 4-((R)-2-((R)-2-amino-3-hydroxypropanamido)-4-methylpentanamido)benzyl diethyl-carbamodithioate metabolite formation by HPLC analysis; assay type: ADME
Summary of the method: (§2)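 Prodrug incubated with 20 μg/mL PSA enzyme; samples taken at 5 min, 1 h, 2 h, 4 h, 8 h, 24 h and 48 h. Monitored by HPLC at 254 nm as percent prodrug remaining. Cleavage product identity confirmed by mass spectrometry.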

[4] = molecular target: T1, Prostate-specific antigen; assay: Prodrug activation assessed as PSA-mediated (unknown origin) compound cleavage measured up to 8 hrs by HPLC analysis; summary of the method: as §2
[5] = molecular target: T1, Prostate-specific antigen; assay: Prodrug activation assessed as PSA-mediated (unknown origin) diethyldithiocarbamate formation in presence of leucine aminopeptidase by LC-MS analysis; assay type: ADME
[6] = molecular target: T1, Prostate-specific antigen; assay: Prodrug activation assessed as PSA-mediated (unknown origin) Cu(diethyldithiocarbamate)2 complex formation in presence of leucine aminopeptidase and CuSO4 after 14.5 mins by LC-MS analysis; assay type: ADME
[7] = molecular target: T1, Prostate-specific antigen; assay: Prodrug activation assessed as PSA-mediated (unknown origin) [4-[[(2S)-2-[[(2R)-2-amino-3-hydroxy-propanoyl]amino]-4-methyl-pentanoyl]amino]phenyl]methyl N,N-diethylcarbamodithioate metabolite formation in presence of CuSO4 by LC-MS analysis; assay type: ADME
Summary of the method: (§3)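 Prodrug was incubated with 20 μg/mL PSA enzyme and sampled from 5 min to 48 h. Samples were analysed by HPLC at 254 nm, and products were assigned by mass spectrometry (m/z).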

[8] = molecular target: T1, Prostate-specific antigen; assay: Prodrug activation assessed as PSA-mediated (unknown origin) Cu(diethyldithiocarbamate)2 complex formation in presence of CuSO4 by LC-MS analysis; assay type: ADME; summary of the method: as §3
Prostatic carcinoma cell = assay: Antiproliferative activity against human prostate cancer cells assessed as reduction in cell viability after 24 hrs by resazurin dye based assay; assay type: functional
Summary of the method: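 LNCaP (PSA-expressing) and PC3 (PSA-non-expressing) cells were co-treated with prodrug plus 1 μM CuSO4. Proliferation was read by resazurin assay at 24 h, and IC50 was derived.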

[9] = Cytotoxicity against human prostate epithelial cells assessed as reduction in cell viability after 24 hrs by resazurin dye based assay
[10] = Prodrug activation in human PC3 cell lysate assessed as peptide cleavage measured up to 48 hrs by HPLC analysis; assay type: subcellular; conditions: pc-3, 48 h; summary of the method: as §1
[11] = molecular target: T2, Prostate-specific antigen (PSA) (Homo sapiens, UniProt P07288); assay: Stability assessed as PSA-mediated (unknown origin) compound cleavage by measuring parent compound remaining after 48 hrs by HPLC analysis; assay type: ADME; conditions: prostate-specific antigen (PSA) enzyme, read-out: Stability; summary of the method: as §2
T2 sequence (P07288 whole entry): T1 sequence (P07288 whole entry)

[12] = molecular target: T1, Prostate-specific antigen; assay: Prodrug activation assessed as PSA-mediated (unknown origin) Leu-PAB-DT metabolite formation measured up to 48 hrs by HPLC analysis; assay type: ADME; summary of the method: as §2

SMILES: CCN(CC)C(=S)SCc1ccc(NC(=O)[C@H](CC(C)C)NC(=O)[C@H](CCC(N)=O)NC(=O)[C@H](CC(C)C)NC(=O)[C@H](CCCCN)NC(=O)[C@H](CO)NC(=O)[C@H](CO)NC(=O)[C@H](Cc2c[nH]cn2)NC(C)=O)cc1 (Ac-HSSKLQL-X1)
Drug metabolism [1]: 100% | Drug metabolism [2]: > 50% | Drug metabolism [3]: Metabolite_Detected | Drug metabolism [4]: 100% | Drug metabolism [5]: Metabolite_Notdetected | Drug metabolism [6]: Metabolite_Detected

Drug metabolism [7]: Metabolite_Detected | Drug metabolism [8]: Metabolite_Notdetected
SMILES: CCN(CC)C(=S)SCc1ccc(NC(=O)[C@H](CC(C)C)NC(=O)[C@H](CO)NC(=O)[C@H](Cc2ccc(O)cc2)NC(=O)[C@H](Cc2ccc(O)cc2)NC(=O)[C@H](CO)NC(=O)[C@H](CO)NC(=O)[C@H](CCCNC(=N)N)NC(=O)[C@H](N)CO)cc1

IC50 (Prostatic carcinoma cell): 0.8 µM
SMILES: CCN(CC)C(=S)SCc1ccc(NC(=O)CC[C@H](N)C(=O)O)cc1
IC50 [9]: 15 µM

SMILES: CCN(CC)C(=S)SCc1ccc(NC(=O)[C@H](CC(C)C)NC(=O)[C@H](CO)NC(=O)[C@H](Cc2ccc(O)cc2)NC(=O)[C@H](Cc2ccc(O)cc2)NC(=O)[C@H](CO)NC(=O)[C@H](CO)NC(=O)[C@@H](N)CCCNC(=N)N)cc1 (H-RSSYYSL-X1)
Drug metabolism [10]: Metabolite_Notdetected | remaining at 48 h [11]: 30% | Drug metabolism [1]: 100% | Drug metabolism [5]: Metabolite_Notdetected | Drug metabolism [12]: Metabolite_Detected | Drug metabolism [6]: Metabolite_Detected
